# Screening data deposited in PubChem BioAssay by Broad Institute.
# This is a sample that favours compounds with a hit; in the whole collection about 3.1% have one here.
# Beta apoptosis – beta cell apoptosis inhibition. protection from apoptosis, % (concentration not given with the values). INS-1E cytokine-induced death, ATP luminescence, 48 h; percent of positive-control rescue, neutral wells zero. actives 0.8% (n = 300,000);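 active = Every replicate reaches about 75%, or at least half do and their mean reaches it too, limit read from the data; inconclusive = At least half of replicates reach the limit but their mean does not; inactive = Under half of replicates reach the limit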;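 note: higher means more ATP so stronger rescue from cytokine killing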
# CSC inhib – cancer stem cell inhibition. cancer stem cell-like cells viability, luminescence. inhibition, % at 7.5 µM. actives 1.1% (n = 300,000); in the data active = inhibition above about 75%; inconclusive = no clear call, values can overlap the other calls; tested in HMLE shEcad cells
# PolyA inh – blocks polyadenylation in yeast reporter cells. S. cerevisiae SKY197-pL101 polyadenylation reporter, beta-gal luminescence; efflux-impaired pdr1/pdr3 knockout yeast; score 100 = 6 SD above DMSO. activity score, % at 12 µM. actives 0.02% (n = 300,000). AID 1875;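 active = lowest replicate activity score at least 50, where 100 means six control SD above control mean; inconclusive = lowest score under 50 but half or more replicates reach 50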;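 note: yeast exposed to compound for 9 h at 30 °C; higher score means more reporter readthrough which indicates perturbed polyadenylation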
# T cruzi repl – blocks replication of Trypanosoma cruzi; T. cruzi beta-gal in NIH3T3, luminescence, 90 h; inhibition, % (no concentration beside the values); actives 1.4% (n = 300,000); AID 1885;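 active = mean inhibition across valid replicates above about 55%, limit read from the data; inconclusive = mean below that limit but half or more replicates reach it; inactive = mean below it, under half of replicates reach it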;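 note: signal also drops with host cell toxicity which is not excluded here; higher percent means less beta-gal luminescence so fewer parasites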
#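 System: NIH/3T3 fibroblasts plus reporter T. cruzi. Medium: DMEM plus 2% FBS. Probe or stimulus: 5000 reporter trypomastigotes per well. Compound: single 50 nL compound addition per well in DMSO. Incubation: co-culture of at least 90 h after 3 h attachment. Detection: GalScreen β-gal luminescence, detergent lysis, 60 min. Evaluation: parasite load inhibition, %.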
# HIF act – HIF pathway transcriptional activation | AID 1910 | activation, % at 7.5 µM (by protocol) | U2OS HRE-luciferase reporter, luminescence; normalized: DMSO 0%, desferrioxamine 100% | actives 0.32% (n = 300,000);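 active = mean activation of at least 10% of the iron chelator positive control signal, with at least half of replicates also reaching 10%; inconclusive = mean and replicate majority disagree about reaching 10%; inactive = mean and most replicates under 10%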
# Calb FLC – affects C. albicans growth with fluconazole. actives 0.57% (n = 300,000). growth inhibition, % (no concentration beside the values). C. albicans CaCi-2 (fluconazole-resistant clinical isolate) + fluconazole, Alamar Blue growth, 48 h;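 active = growth inhibition above about 58% in most replicates, limit read from the data, passing the limit was not always enough; inconclusive = exactly half the replicates above a set limit; inactive = most replicates below a set limit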;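 note: all wells also contain fluconazole at 8 µg/ml as a sub-toxic cotreatment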
# Numbers stand for hits; i = inactive; ? = inconclusive; nt = no result shown.
SMILES,Beta apoptosis,CSC inhib,PolyA inh,T cruzi repl,HIF act,Calb FLC
CC1=NN(c2ccccc2)C(=O)/C1=C/c1ccc(Cl)cc1,i,i,i,i,i,i
COC(=O)c1ccc(CN2CCN(CCC(C)C)C(CCO)C2)cc1 (stereo unspecified),i,i,i,i,i,i
CN1/C(=C/c2cccc[n+]2CCO)Sc2ccccc21,i,i,i,i,i,i
COc1ccc(NC(C)C(=O)Nc2cccc(S(=O)(=O)N3CCOCC3)c2)cc1OC (stereo unspecified),i,i,nt,nt,nt,nt
COc1ccc(CC(=O)N/N=C(\C)c2cccnc2)cc1,i,i,i,i,i,i
O=C(N/N=C\C=C\c1ccc([N+](=O)[O-])o1)c1cccs1,i,i,i,78,i,91
O=C(N/N=C/c1ccccc1)c1ccc(CN2C(=O)c3cccc4cccc2c34)cc1,i,i,i,i,i,i
COc1ccc(CN=Cc2[nH]c3ccc(Br)c(Cl)c3c2O)cc1,i,i,i,55,i,i
CNC(=S)N(Cc1cc2ccc(OC)cc2[nH]c1=O)CC1CCCO1 (stereo unspecified),i,i,i,i,i,i
Cc1cc(=O)oc2cc(OC(C)C(=O)NC3(C#N)CCCCC3)ccc12 (stereo unspecified),i,nt,nt,nt,nt,nt
O=C(Nc1cc(Oc2ccccc2)cc([N+](=O)[O-])c1)C12CC3CC(C1)CC(n1cnc(Cl)n1)(C3)C2,nt,i,i,62,i,i
OCCC1CN(Cc2cc3c(cc2Cl)OCO3)CCN1Cc1ccccc1 (stereo unspecified),i,i,i,58.6,i,i
COc1ccccc1/C=C1\SC(=S)N(NS(=O)(=O)c2ccccc2)C1=O,i,i,i,i,i,91.1
COCCSc1nnc(NC(=O)C2CC(=O)N(c3ccc(C)cc3)C2)s1 (stereo unspecified),i,i,i,i,i,99
CC1(C)Cc2c(sc(NC(=O)C(=O)N3CCOCC3)c2C(N)=O)CO1,i,i,i,i,i,i
Cc1cc(C)c(C#N)c(SCC(=O)Nc2ccccc2C)n1,i,i,i,i,i,i
O=C(NC1=NCCS1)c1cccc(NC(=O)c2ccco2)c1,i,i,i,i,12,i
C=CC[C@@H]1C=C(C)C[C@H](C)C[C@H](OC)[C@H]2O[C@@](O)(C(=O)C(=O)N3CCCC[C@H]3C(=O)O[C@H](/C(C)=C/[C@@H]3CC[C@@H](O)[C@H](OC)C3)[C@H](C)[C@@H](O)CC1=O)[C@H](C)C[C@@H]2OC,i,i,i,i,i,117
O=C(NNC(=O)c1cc(-c2ccc(Cl)cc2)nc2ccccc12)c1csc(N2CCOCC2)n1,i,i,i,i,i,82
O=C(Oc1cc2oc(=O)c3c(c2cc1Cl)CCCC3)c1cccs1,i,i,i,i,i,95
O=C(Nc1nc2ccc(F)cc2s1)C1CCN(S(=O)(=O)c2cc([N+](=O)[O-])ccc2Cl)CC1,111,i,i,i,i,i
CCN1CCN(Cc2ccc(NC(=O)c3cc(NC(=O)c4cnn(-c5ccccc5)c4N)cc(OC)c3)cc2C(F)(F)F)CC1,109,131,i,i,i,i
COc1cc(OC)c(C=O)c(OC(=O)N2CCOCC2)c1,i,128,i,i,i,i
Cc1ccccc1C(=O)Nc1cccc(C(=O)N/N=C/c2cc(Cl)cc([N+](=O)[O-])c2O)c1,101.1,i,?,i,i,i
CN(c1cccc(NC(=O)CN(c2ccc(F)cc2)S(C)(=O)=O)c1)S(C)(=O)=O,i,i,i,i,i,i
SMILES,Beta apoptosis,CSC inhib,PolyA inh,T cruzi repl,HIF act,Calb FLC
O=C(O)/C=C/c1ccc([N+](=O)[O-])o1,i,i,i,i,i,i
C=CCNC(=S)Nc1cc(C)ccn1,i,i,i,i,i,i
COc1cccc(C(=O)Nc2nnc(-c3ccc(F)cc3)o2)c1,i,i,i,i,i,83.0
CC1Oc2cc3oc4c(O)c(O)ccc4c(=O)c3c(O)c2C1(C)C (stereo unspecified),i,i,i,i,i,97
COc1ccc(C(=O)/C=C/C(=O)N(CC(=O)NC2CCCCC2)Cc2cccs2)c(O)c1,i,76,i,i,i,i
Nc1nc(-c2ccccn2)nc(N)c1Cc1ccccc1F,i,i,i,82,i,i
COc1ccc(Cn2cc3c(-c4ccc(F)cc4)nnc-3c3cc(OC)c(OC)cc32)cc1,100,i,nt,nt,nt,nt
CCCOc1ccc(N)cc1N,98.8,i,i,i,i,i
CCCCCCc1cc2cc(C(=O)NCc3ccccc3)c(=N)oc2cc1O,i,i,i,i,i,i
CC(C)(C)c1ccc(-n2nc(C(N)=O)c(O)cc2=O)cc1,nt,i,i,i,i,i
COc1cccc(CN(C)CC2CCCN(CCc3ccccc3C)C2)c1 (stereo unspecified),nt,i,i,54.5,i,i
Cc1cc(C)nc(NN=C(c2ccccc2)c2ccccc2)n1,i,i,i,i,i,i
COc1ccc(-n2c(SCC(=O)C(C)(C)C)nc3c(sc(=S)n3-c3ccccc3)c2=O)c(OC)c1,i,i,i,59.7,i,i
c1ccc(CC2CCN(C3=Nc4cccc5cccc3c45)CC2)cc1,i,?,i,66,i,86
CCCCCCCCCc1nc2sc3c(c2c(=O)n1NC(=O)c1ccc([N+](=O)[O-])cc1)CC(C)(C)OC3,i,i,i,i,i,i
CC(C)(C)c1ccc(-c2cn(-c3ccc(Br)cc3)c3[n+]2CCCS3)cc1,nt,nt,i,i,i,102
CC(C)(C)c1ccccc1NC(=O)NC1CCN(Cc2c(F)cccc2Cl)CC1,i,i,i,i,i,i
CC(C)c1ccc2[nH]c(O)c(N=NC(=O)c3cccc(S(=O)(=O)Nc4ccccc4Cl)c3)c2c1,i,i,i,i,i,i
O=[N+]([O-])/C=C\c1ccc(N2CCOCC2)cc1,i,i,i,i,i,i
CC(CC(=O)O)Nc1ccccc1O (stereo unspecified),i,i,i,i,i,i
CC1CCCN(CCCN2C(=O)C3C(C(=O)Nc4cccc(Cl)c4)C4C=CC3(O4)C2C(=O)NC2CCCCC2)C1 (stereo unspecified),i,i,i,i,i,i
O=C(O)c1ccc(N2CCCS2(=O)=O)cc1,i,i,i,i,i,i
CCOc1ccc(N2CC(C(=O)Nc3nnc(SCCOC)s3)CC2=O)cc1 (stereo unspecified),i,i,i,i,i,i
O=C(Nc1cc2c3c(c1)C1CCCC1CN3CC1CCCC21)c1ccccc1 (stereo unspecified),i,i,i,60,i,89
Cc1ccc(CN2CCN(Cc3cccc4c3OCO4)CC2CCO)cc1 (stereo unspecified),i,i,i,89.6,i,i
O=C(O)c1cccc(NC(=S)N/N=C/c2cccc(O)c2)c1,i,i,i,i,i,i
C(=C\c1nc2ccccc2[nH]1)/c1ccccc1,i,82,i,i,i,i
CCN(CC)CCn1c2c(c(SCC(=O)Nc3nccs3)nc1=O)CCCC2,i,i,i,i,i,i
